Substrate in data set [1]: CN(C)CCOc1ccc(/C(=C(/CCCl)c2ccccc2)c2ccc(O)cc2)cc1
The data set is described as follows: Activity of human SULT1A1 expressed in escherichia coli assessed as enzyme-mediated 4-(4-chloro-1-(4-(2-(dimethylamino)ethoxy)phenyl)-2-phenylbut-1-enyl)phenyl hydrogen sulfate formation after 15 mins by Michaelis-Menten equation in presence of 20 uM PAPS. In kind it is ADME. Put shortly: (§1)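 Purified E. coli-expressed human enzyme (DEAE-Sepharose, ~80% pure; activity per total protein) incubated with 0.1–30 µM 4-OH-TOR, 20 µM PAPS, 50 mM potassium phosphate pH 6.2, 15 min at 37 °C. Reaction started with enzyme, stopped with acetonitrile:acetic acid (96:4). Sulfate quantified by radio-HPLC. Triplicate runs, corrected with a no-substrate control. Low substrate range chosen to limit substrate inhibition.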

Substrate in data set [2]: CN(C)CCOc1ccc(/C(=C(/CCCl)c2ccccc2)c2ccc(O)cc2)cc1
Kind of data set: Activity of human SULT1E1 expressed in escherichia coli assessed as enzyme-mediated 4-(4-chloro-1-(4-(2-(dimethylamino)ethoxy)phenyl)-2-phenylbut-1-enyl)phenyl hydrogen sulfate formation after 15 mins by Michaelis-Menten equation in presence of 20 uM PAPS. It is filed as ADME. Put shortly:
as §1

B1: Sulfotransferase 1A1 (Homo sapiens) (protein)
chain: MELIQDTSRPPLEYVKGVPLIKYFAEALGPLQSFQARPDDLLISTYPKSGTTWVSQILDMIYQGGDLEKCHRAPIFMRVPFLEFKAPGIPSGMETLKDTPAPRLLKTHLPLALLPQTLLDQKVKVVYVARNAKDVAVSYYHFYHMAKVHPEPGTWDSFLEKFMVGEVSYGSWYQHVQEWWELSRTHPVLYLFYEDMKENPKREIQKILEFVGRSLPEETVDFVVQHTSFKEMKKNPMTNYTTVPQEFMDHSISPFMRKGMAGDWKTTFTVAQNERFDADYAEKMAGCSLSFRSEL
B1: in data set [1], the Km stood at 2.6 µM and the Vmax was 0.0085 µmol/min.

B2: Sulfotransferase 1E1 (Homo sapiens) (protein)
chain: MNSELDYYEKFEEVHGILMYKDFVKYWDNVEAFQARPDDLVIATYPKSGTTWVSEIVYMIYKEGDVEKCKEDVIFNRIPFLECRKENLMNGVKQLDEMNSPRIVKTHLPPELLPASFWEKDCKIIYLCRNAKDVAVSFYYFFLMVAGHPNPGSFPEFVEKFMQGQVPYGSWYKHVKSWWEKGKSPRVLFLFYEDLKEDIRKEVIKLIHFLERKPSEELVDRIIHHTSFQEMKNNPSTNYTTLPDEIMNQKLSPFMRKGITGDWKNHFTVALNEKFDKHYEQQMKESTLKFRTEI
For the protein B2, in data set [2], the Km was 6.4 µM and the maximum rate (Vmax) was 0.0055 µmol/min.

By Km is commonly meant the concentration of substrate that gives half-maximal velocity. One may read the Vmax as the top rate of the reaction or transport when substrate is in excess.

The values are drawn from ChEMBL document CHEMBL3525912, “Sulfation of 4-hydroxy toremifene: individual variability, isoform specificity, and contribution to toremifene pharmacogenomics” (Drug Metab Dispos, 2012).
